The record followed here is ChEMBL document CHEMBL1153264, “(1,2,3-Triazol-4-yl)benzenamines: synthesis and activity against VEGF receptors 1 and 2” (Bioorg Med Chem Lett, 2009).

Calls of active or inactive are those of the source. No cut-off for these calls is given here.

Test [1] has as its target T1, Vascular endothelial growth factor receptor 2 (Homo sapiens, UniProt P35968). Nature of the test: Inhibition of VEGFR2 by HTRF assay in presence of 2 uM ATP. The procedure, abridged: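 HTRF kinase assay with KDR enzyme (3–4 ng) and biotinylated pGAT substrate. ATP added to start, 45 min at RT. Stopped with EDTA/KF buffer plus Eu-cryptate anti-phosphotyrosine antibody, 2 h RT, then HTRF read. IC50 from 10-point log concentration curves, mean of at least two duplicate runs.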
In general terms: Time-resolved FRET reads energy transfer from a long-lived donor to a nearby acceptor.

Test [2] addresses T1, Vascular endothelial growth factor receptor 2. Nature of the test: Inhibition of VEGF-induced phosphorylation of VEGFR2 by cell-based ELISA. A general note: ELISA stands for enzyme-linked immunosorbent assay.
The target in test [3] is Vascular endothelial growth factor receptor 1 (Homo sapiens, UniProt P17948). Description: Inhibition of VEGFR1 by HTRF assay.
Test [4] concerns the target Insulin-like growth factor 1 receptor (Homo sapiens) (UniProt P08069). Description: Inhibition of IGF1R at 10 uM.
The target in test [5] is Insulin receptor (Homo sapiens) (UniProt P06213). Nature of the test: Inhibition of IR at 10 uM.
For test [6], the target named is Fibroblast growth factor receptor 1 (Homo sapiens) (UniProt P11362). Nature of the test: Inhibition of FGFR1 at 10 uM.
Sequence of Fibroblast growth factor receptor 1 (Homo sapiens) (P11362 22-822 limits assumed): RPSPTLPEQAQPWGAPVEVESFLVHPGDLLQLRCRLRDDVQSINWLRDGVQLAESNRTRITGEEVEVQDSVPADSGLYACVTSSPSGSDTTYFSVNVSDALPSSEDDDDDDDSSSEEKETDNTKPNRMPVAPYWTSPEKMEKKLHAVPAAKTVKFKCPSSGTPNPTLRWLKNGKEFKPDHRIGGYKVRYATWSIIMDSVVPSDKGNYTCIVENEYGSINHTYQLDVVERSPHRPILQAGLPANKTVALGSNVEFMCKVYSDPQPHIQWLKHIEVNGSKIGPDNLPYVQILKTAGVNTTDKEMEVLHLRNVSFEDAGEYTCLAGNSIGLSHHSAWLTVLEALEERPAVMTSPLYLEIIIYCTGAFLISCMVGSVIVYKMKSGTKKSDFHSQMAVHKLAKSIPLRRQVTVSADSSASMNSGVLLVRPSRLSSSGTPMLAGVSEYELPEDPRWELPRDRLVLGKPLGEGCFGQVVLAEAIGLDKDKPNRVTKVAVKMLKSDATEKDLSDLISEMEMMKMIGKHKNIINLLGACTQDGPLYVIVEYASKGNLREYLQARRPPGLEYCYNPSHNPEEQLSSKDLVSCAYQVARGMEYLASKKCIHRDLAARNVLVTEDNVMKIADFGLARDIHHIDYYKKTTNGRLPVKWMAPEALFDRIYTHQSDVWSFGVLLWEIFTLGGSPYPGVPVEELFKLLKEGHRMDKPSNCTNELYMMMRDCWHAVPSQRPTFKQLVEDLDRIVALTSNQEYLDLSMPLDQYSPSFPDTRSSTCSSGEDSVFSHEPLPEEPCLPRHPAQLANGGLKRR
The target in test [7] is Receptor-type tyrosine-protein kinase FLT3 (Homo sapiens) (UniProt P36888). Description: Inhibition of Flt3 at 10 uM.
The target in test [8] is Epidermal growth factor receptor (Homo sapiens) (UniProt P00533). Nature of the test: Inhibition of EGFR at 10 uM.
The target of test [9] is Receptor tyrosine-protein kinase erbB-2 (Homo sapiens) (UniProt P04626). Description: Inhibition of ErbB2 at 10 uM.
Sequence of Receptor tyrosine-protein kinase erbB-2 (Homo sapiens) (P04626 whole entry): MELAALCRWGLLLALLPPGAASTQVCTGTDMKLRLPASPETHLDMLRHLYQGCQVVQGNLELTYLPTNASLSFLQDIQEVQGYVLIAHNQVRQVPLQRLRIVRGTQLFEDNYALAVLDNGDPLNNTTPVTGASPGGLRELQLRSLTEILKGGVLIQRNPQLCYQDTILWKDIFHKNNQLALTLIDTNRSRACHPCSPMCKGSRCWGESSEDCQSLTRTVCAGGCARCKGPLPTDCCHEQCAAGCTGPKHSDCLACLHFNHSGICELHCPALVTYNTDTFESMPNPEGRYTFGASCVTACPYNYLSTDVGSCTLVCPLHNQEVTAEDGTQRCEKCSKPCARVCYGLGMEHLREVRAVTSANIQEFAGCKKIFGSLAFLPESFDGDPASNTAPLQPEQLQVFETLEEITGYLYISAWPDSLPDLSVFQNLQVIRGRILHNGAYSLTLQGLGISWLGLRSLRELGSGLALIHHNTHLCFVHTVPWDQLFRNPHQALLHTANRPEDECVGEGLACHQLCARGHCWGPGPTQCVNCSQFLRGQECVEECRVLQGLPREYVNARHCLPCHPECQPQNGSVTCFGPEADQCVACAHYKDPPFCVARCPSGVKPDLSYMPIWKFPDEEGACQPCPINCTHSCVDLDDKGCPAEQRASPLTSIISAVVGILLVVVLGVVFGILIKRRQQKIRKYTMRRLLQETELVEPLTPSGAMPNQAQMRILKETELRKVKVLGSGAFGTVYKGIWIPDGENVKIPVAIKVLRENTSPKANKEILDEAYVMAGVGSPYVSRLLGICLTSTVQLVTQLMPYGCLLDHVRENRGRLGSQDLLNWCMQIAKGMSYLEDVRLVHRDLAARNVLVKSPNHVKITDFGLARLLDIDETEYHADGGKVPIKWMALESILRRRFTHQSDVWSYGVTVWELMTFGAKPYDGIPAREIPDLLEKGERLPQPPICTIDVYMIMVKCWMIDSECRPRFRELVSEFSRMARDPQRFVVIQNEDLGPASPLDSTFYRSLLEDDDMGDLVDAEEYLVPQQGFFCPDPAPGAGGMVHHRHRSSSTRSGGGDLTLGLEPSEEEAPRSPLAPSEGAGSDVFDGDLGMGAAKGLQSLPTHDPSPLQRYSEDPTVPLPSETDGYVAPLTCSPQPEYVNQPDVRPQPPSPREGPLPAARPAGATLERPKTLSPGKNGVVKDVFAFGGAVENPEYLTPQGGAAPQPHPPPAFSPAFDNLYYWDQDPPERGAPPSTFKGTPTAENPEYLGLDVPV
Test [10] addresses Hepatocyte growth factor receptor (Homo sapiens) (UniProt P08581). Description: Inhibition of c-Met at 10 uM.
For test [11], the target named is Macrophage-stimulating protein receptor (Homo sapiens) (UniProt Q04912). Description: Inhibition of Ron at 10 uM.
Test [12] can be described thus: Inhibition of PKA at 10 uM.
For test [13], the target named is Glycogen synthase kinase-3 beta (Homo sapiens) (UniProt P49841). Nature of the test: Inhibition of GSK3-beta at 10 uM.
Sequence of Glycogen synthase kinase-3 beta (Homo sapiens) (P49841 whole entry, looked up, the tested form may be a part): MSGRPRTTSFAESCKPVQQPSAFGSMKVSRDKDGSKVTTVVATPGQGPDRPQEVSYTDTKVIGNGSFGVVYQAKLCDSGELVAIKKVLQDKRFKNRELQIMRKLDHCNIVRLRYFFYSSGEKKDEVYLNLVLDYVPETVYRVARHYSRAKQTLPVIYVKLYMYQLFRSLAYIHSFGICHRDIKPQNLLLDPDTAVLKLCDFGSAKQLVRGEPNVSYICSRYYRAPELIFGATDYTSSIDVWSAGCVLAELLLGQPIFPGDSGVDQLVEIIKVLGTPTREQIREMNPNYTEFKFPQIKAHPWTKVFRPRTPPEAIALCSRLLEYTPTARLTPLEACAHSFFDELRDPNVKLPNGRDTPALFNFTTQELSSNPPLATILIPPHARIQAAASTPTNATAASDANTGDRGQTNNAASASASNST
Test [14] has as its target Bcr/Abl fusion protein (Homo sapiens) (UniProt P00519+P11274). Description: Inhibition of Bcr-Abl at 10 uM. Format: protein assay.
Test [15] in a line: Inhibition of Bcr-Abl T315 mutant at 10 uM.
For test [16], the target named is Cyclin-dependent kinase 1 (Homo sapiens) (UniProt P06493). Nature of the test: Inhibition of Cdk1 at 10 uM.
Sequence of Cyclin-dependent kinase 1 (Homo sapiens) (P06493 whole entry, looked up): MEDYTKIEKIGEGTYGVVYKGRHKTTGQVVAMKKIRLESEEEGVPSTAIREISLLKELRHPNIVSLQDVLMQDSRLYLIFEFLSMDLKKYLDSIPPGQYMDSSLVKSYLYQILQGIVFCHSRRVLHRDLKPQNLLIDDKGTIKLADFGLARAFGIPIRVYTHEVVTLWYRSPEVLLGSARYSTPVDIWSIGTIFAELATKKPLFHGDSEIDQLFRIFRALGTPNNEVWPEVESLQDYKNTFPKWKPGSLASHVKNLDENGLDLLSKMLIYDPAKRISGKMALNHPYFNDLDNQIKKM
In test [17] the target is Cyclin-dependent kinase 2 (Homo sapiens) (UniProt P24941). Description: Inhibition of Cdk2 at 10 uM.
In test [18] the target is Proto-oncogene tyrosine-protein kinase Src (Homo sapiens) (UniProt P12931). Description: Inhibition of Src at 10 uM.
Sequence of Proto-oncogene tyrosine-protein kinase Src (Homo sapiens) (P12931 2-536 limits assumed): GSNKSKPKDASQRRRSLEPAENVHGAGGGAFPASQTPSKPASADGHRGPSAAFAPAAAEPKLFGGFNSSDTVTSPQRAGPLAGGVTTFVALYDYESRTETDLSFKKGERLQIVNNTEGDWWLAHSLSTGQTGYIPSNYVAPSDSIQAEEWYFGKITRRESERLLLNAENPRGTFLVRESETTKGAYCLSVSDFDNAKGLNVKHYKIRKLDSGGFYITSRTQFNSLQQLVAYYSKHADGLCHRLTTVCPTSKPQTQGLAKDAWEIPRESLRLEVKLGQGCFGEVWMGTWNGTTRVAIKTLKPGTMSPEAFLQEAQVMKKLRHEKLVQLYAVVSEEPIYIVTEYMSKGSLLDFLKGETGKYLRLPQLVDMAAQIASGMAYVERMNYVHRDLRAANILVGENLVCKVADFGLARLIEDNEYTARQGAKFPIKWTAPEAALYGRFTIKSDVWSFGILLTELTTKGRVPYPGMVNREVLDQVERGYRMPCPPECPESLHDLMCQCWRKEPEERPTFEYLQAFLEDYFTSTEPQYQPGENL
Test [19] has as its target T2, Aurora kinase A (Homo sapiens) (UniProt O14965).
T2 sequence (whole entry): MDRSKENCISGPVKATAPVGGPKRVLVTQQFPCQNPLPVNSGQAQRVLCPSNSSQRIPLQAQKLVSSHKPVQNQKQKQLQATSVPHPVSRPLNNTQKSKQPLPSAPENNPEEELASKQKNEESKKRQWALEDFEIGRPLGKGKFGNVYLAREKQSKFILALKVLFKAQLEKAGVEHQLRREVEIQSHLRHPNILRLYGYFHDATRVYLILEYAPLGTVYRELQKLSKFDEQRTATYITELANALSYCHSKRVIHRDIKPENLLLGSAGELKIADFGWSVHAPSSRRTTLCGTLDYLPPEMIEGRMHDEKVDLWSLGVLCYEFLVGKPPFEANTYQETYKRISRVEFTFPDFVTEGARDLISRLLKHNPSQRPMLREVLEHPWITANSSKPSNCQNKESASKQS
Description: Inhibition of Aurora A at 10 uM.

Test [20] has as its target Aurora kinase B (Homo sapiens) (UniProt Q96GD4). Description: Inhibition of Aurora B at 10 uM.
Test [21] deals with Serine/threonine-protein kinase PLK1 (Homo sapiens) (UniProt P53350). Nature of the test: Inhibition of Plk1 at 10 uM.

Sequence of Hepatocyte growth factor receptor (Homo sapiens) (P08581 whole entry): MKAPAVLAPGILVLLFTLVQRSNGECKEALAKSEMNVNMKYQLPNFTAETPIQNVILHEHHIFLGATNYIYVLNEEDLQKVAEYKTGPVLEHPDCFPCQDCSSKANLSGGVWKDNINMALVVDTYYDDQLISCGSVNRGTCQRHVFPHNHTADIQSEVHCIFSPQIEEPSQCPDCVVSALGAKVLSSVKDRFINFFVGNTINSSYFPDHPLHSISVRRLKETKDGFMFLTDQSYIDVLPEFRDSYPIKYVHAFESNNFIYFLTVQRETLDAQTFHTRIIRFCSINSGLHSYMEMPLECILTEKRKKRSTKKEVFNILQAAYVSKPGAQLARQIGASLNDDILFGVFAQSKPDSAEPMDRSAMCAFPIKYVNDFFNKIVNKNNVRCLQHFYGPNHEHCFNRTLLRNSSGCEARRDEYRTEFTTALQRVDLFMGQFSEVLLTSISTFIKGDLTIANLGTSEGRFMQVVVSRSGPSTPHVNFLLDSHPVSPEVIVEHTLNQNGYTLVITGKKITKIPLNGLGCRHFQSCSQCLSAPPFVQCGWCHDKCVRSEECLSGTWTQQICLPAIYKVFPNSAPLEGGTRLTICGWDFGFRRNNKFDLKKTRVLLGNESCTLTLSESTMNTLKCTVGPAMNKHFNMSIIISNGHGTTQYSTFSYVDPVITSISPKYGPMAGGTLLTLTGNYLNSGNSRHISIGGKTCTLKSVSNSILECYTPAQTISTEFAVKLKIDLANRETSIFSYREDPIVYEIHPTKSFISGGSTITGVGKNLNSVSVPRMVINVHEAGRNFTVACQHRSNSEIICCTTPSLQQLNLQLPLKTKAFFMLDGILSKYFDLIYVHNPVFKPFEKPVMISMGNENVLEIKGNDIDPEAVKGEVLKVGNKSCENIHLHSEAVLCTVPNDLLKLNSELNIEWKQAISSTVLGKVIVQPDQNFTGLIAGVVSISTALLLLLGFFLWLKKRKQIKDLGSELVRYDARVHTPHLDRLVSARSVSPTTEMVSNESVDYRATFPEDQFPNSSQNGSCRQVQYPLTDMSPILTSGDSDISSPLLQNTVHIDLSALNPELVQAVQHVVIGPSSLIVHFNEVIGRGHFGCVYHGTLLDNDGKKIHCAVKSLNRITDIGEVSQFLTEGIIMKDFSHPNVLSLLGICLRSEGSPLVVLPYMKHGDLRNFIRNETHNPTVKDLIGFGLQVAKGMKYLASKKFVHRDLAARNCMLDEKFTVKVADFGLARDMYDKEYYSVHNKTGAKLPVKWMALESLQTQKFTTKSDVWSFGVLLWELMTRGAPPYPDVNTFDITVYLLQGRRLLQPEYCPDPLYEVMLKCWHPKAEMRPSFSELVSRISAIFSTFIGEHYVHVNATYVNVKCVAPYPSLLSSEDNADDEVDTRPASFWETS
Sequence of Aurora kinase B (Homo sapiens) (Q96GD4 whole entry): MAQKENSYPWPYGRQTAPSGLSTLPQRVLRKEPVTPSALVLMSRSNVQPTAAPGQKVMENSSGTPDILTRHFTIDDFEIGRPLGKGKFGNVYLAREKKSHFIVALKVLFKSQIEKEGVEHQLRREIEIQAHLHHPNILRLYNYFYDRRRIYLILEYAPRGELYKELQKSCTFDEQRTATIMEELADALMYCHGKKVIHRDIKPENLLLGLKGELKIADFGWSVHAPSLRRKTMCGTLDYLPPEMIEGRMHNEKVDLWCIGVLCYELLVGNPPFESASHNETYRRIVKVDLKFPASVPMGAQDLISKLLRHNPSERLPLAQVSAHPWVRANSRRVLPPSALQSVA

What is called IC50 is the concentration needed to halve the response being measured. As to `O=C(Nc1cccc(C(F)(F)F)c1)c1nn[nH]c1NCc1ccncc1`, in [1], the IC50 was 5 µM. Besides, the result in [2] was inactive.
In the case of `O=C(Nc1ccc(Cl)cc1)c1nn[nH]c1NCc1ccncc1`, the IC50 in test [1] and in [3] was above 10 µM each time.
Consider `O=C(Nc1cccc(Cl)c1)c1nn[nH]c1NCc1ccncc1`, for which the IC50 in test [1] was determined as 5 µM. In addition, in test [2], the outcome was inactive.
The inhibition is the change of the read-out against control, counted positive when it falls. Read a low inhibition as a weak effect. On to `FC(F)(F)c1cccc(-n2cc(-c3ccccc3NCc3ccnc4ccccc34)nn2)c1`, for which the IC50 in [1] amounted to 0.16 µM; in test [3], 0.21 µM; in test [2], 0.31 µM. Further, the inhibition in [4], in test [5], in test [6], in test [7], in test [8] and in [9] was below 30% in each case. The inhibition in test [10], in test [11], in test [12], in test [13], in test [14] and in test [15] was below 30% each time. The inhibition in test [16], in test [17], in test [18], in test [19], in test [20] and in test [21] was below 30% in each case.
As for `Clc1ccc(-n2cc(-c3ccccc3NCc3ccncc3)nn2)cc1`, the IC50 in test [1] came out at 0.39 µM; in test [3], 0.13 µM; in test [2] it was 0.27 µM. Besides, the inhibition in test [4], in test [5], in test [6], in test [7], in test [8] and in test [9] was below 30% in each case. The inhibition in test [10], in test [11], in [12], in test [13], in test [14] and in [15] was below 30% in each case. Moreover, the inhibition in [16], in test [17], in [18], in test [19], in [20] and in test [21] was below 30% each time.
`Cc1ccc(-n2cc(-c3ccccc3NCc3ccncc3)nn2)cc1C(F)(F)F`: the values for the IC50 in [1], in test [3] and in test [2] were 0.14 µM, 0.11 µM and 0.18 µM, respectively. Also, the inhibition in test [4], in test [5], in [6], in test [7], in test [8] and in test [9] was below 30% each time. Also, the inhibition in test [10], in test [11], in test [12], in test [13], in test [14] and in test [15] was below 30% throughout. Moreover, the inhibition in [16], in test [17], in test [18], in test [19], in test [20] and in [21] was below 30% each time.
In the case of `O=C(Nc1ccc(C(F)(F)F)cc1)c1[nH]nnc1NCc1ccncc1`, the IC50 in test [1] and in [3] was above 10 µM in each case.
With `FC(F)(F)Oc1ccc(-n2cc(-c3ccccc3NCc3ccncc3)nn2)cc1`, the IC50 in test [1] came out at 1.22 µM; in [3], 1.13 µM; in test [2], 3.11 µM. For the same molecule, the inhibition in test [4], in test [5], in [6], in [7], in test [8] and in [9] was below 30% throughout. Besides, the inhibition in [10], in test [11], in test [12], in [13], in test [14] and in test [15] was below 30% throughout. For the same molecule, the inhibition in [16], in [17], in test [18], in test [19], in test [20] and in test [21] was below 30% in each case.
Consider `Clc1cccc(-n2cc(-c3ccccc3NCc3cccnc3)nn2)c1`, for which the results for the IC50 in test [1], in test [3] and in test [2] were 4.23 µM, above 10 µM and above 10 µM, respectively. Besides, the inhibition in [4], in test [5], in [6], in [7], in test [8] and in test [9] was below 30% throughout. Moreover, the inhibition in [10], in [11], in [12], in test [13], in test [14] and in test [15] was below 30% each time. In addition, the inhibition in test [16], in test [17], in test [18], in [19], in test [20] and in test [21] was below 30% throughout.
For `Clc1cccc(-n2cc(-c3ccccc3NCc3ccccn3)nn2)c1`, the IC50 in test [1], in [3] and in test [2] was above 10 µM throughout. Also, the inhibition in test [4], in [5], in [6], in test [7], in test [8] and in [9] was below 30% each time. In addition, the inhibition in [10], in test [11], in test [12], in [13], in [14] and in [15] was below 30% throughout. Further, the inhibition in test [16], in test [17], in test [18], in test [19], in [20] and in [21] was below 30% each time.
For `Fc1ccc(CNc2ccccc2-c2cn(-c3cccc(Cl)c3)nn2)cc1F`, the inhibition in [4], in test [5], in test [6], in [7], in test [8] and in [9] was below 30% in each case. Moreover, the inhibition in [10], in test [11], in test [12], in test [13], in test [14] and in test [15] was below 30% in each case. Besides, the inhibition in test [16], in test [17], in test [18], in test [19], in test [20] and in [21] was below 30% in each case.
